Test results from ChEMBL document CHEMBL2413052, “Synthesis and initial in vitro biological evaluation of two new zinc-chelating compounds: comparison with TPEN and PAC-1” (Bioorg Med Chem, 2013).
Calls of active or inactive are those of the source. The calls are words filed in the database; no cut-off is given here.

What was measured:
PC-12 [1] = assay: Induction of apoptosis in rat PC12 cells assessed as ROS induction by DHE oxidation-based fluorometric assay; type: functional, cell-based
PC-12 [2] = assay: Induction of apoptosis in rat PC12 cells at 200 uM after 24 hrs by trypan blue exclusion assay; type: functional, cell-based
Summary of the method: (§1)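 PC12 cells (rat pheochromocytoma) grown in DMEM with 5% horse serum, 10% FBS, penicillin/streptomycin and sodium pyruvate at 37 °C, 5% CO2. Treated 24 h at 10, 25, 50, 75, 100 and 200 µM in DMSO (0.1% final). Trypan blue in 0.9% NaCl added 1:4 for 30 min at 37 °C. Blue cells counted as dead, as % of total cells. Mean of 4 experiments ± S.D.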

[3] = Distribution co-efficient, log D of the compound at pH 7.4; type: physicochemical; conditions: buffer
PC-12 [4] = assay: Induction of apoptosis in rat PC12 cells assessed as ROS induction at 200 uM measured after 1 to 4 hrs by DHR oxidation-based fluorometric assay; type: functional, cell-based
Summary of the method: (§2)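 PC12 cells in 96-well plates were loaded with DHR (0.1 µM) for 30 min at 37 °C, washed, then treated 1 h or 4 h. Medium was replaced with PBS and fluorescence read for 30 min (ex 485/em 535 nm). The slope gave ROS production, relative to the untreated-control slope at 4 h. Untreated and DMSO controls. Mean of 3 experiments ± S.D.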

PC-12 [5] = assay: Induction of apoptosis in rat PC12 cells at 200 uM after 24 hrs by trypan blue exclusion assay in presence of ZnSO4; type: functional, cell-based
Summary of the method: (§3)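 PC12 cells exposed 24 h to chelator (25, 100 or 200 µM), alone or together with ZnSO4, caspase-3 inhibitor, or DHR as ROS scavenger. Each additive was also tested alone. Stained with trypan blue. Dead cells expressed as % of total cells. Mean of 4 experiments ± S.D. One-way ANOVA with Holm-Sidak, compared against DMSO.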

PC-12 [6] = assay: Induction of apoptosis in rat PC12 cells assessed as procaspase-3 activation at 200 uM after 24 hrs by fluorometric assay; type: functional, cell-based
Summary of the method: (§4)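 PC12 cells in 96-well plates were treated 4 h. Lysed in modified RIPA buffer (50 mM Tris-HCl pH 7.4, 1% Igepal, 0.25% deoxycholate, 150 mM NaCl, 1 mM EGTA) containing 20 µM (DEVD)2-rhodamine 110. Lysate incubated 24 h at 37 °C, fluorescence read at ex 485/em 535 nm. Wells with 1 µM Ac-DEVD-cmk served as negative control. DMSO control; staurosporine 0.5 and 1 µM as positive controls. Mean of 5 experiments ± S.D.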

[7] = Metal chelating activity of the compound assessed as zinc affinity by UV spectroscopy; type: functional
Summary of the method: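 Compound diluted from a 10 mM DMSO stock to 50 µM final in 50 mM Hepes, 100 mM NaNO3, pH 7.4. ZnSO4 added at 0–1 equiv and equilibrated 60 min. Absorbance spectra recorded from 260 to 500 nm; change followed at 360 and 400 nm.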

PC-12 [8] = assay: Induction of apoptosis in rat PC12 cells at 200 uM after 24 hrs by trypan blue exclusion assay in presence of DHR; type: functional, cell-based; summary of the method: as §3
PC-12 [9] = assay: Induction of apoptosis in rat PC12 cells after 24 hrs by trypan blue exclusion assay; type: functional, cell-based; conditions: for EC50: PC-12, 24 h; summary of the method: as §1
PC-12 [10] = assay: Induction of apoptosis in rat PC12 cells at 200 uM after 24 hrs by trypan blue exclusion assay in presence of caspase-3 inhibitor C3-I; type: functional, cell-based; summary of the method: as §3
PC-12 [11] = assay: Induction of apoptosis in rat PC12 cells at 25 uM after 24 hrs by trypan blue exclusion assay in presence of ZnSO4; type: functional, cell-based; summary of the method: as §3
PC-12 [12] = assay: Induction of apoptosis in rat PC12 cells assessed as procaspase-3 activation at 25 uM after 24 hrs by fluorometric assay; type: functional, cell-based; conditions: in the assay text read “after 4 hrs” for “after 24 hrs”; summary of the method: as §4
PC-12 [13] = assay: Induction of apoptosis in rat PC12 cells at 25 uM after 24 hrs by trypan blue exclusion assay in presence of caspase-3 inhibitor C3-I; type: functional, cell-based; summary of the method: as §3
PC-12 [14] = assay: Induction of apoptosis in rat PC12 cells assessed as ROS induction at 25 uM measured after 1 to 4 hrs by DHR oxidation-based fluorometric assay; type: functional, cell-based; summary of the method: as §2
PC-12 [15] = assay: Induction of apoptosis in rat PC12 cells assessed as procaspase-3 activation at 1 uM after 24 hrs by fluorometric assay; type: functional
Summary of the method: (§5)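 Rat PC12 cells were seeded in 96-well plates at 28 × 10^4 for 24 h, then treated for 4 h, with DMSO-treated cells as control. Cells were lysed in modified RIPA buffer (50 mM Tris-HCl pH 7.4, 1% Igepal, 0.25% deoxycholate, 150 mM NaCl, 1 mM EGTA) containing 20 µM (DEVD)2-Rhodamine 110. Lysate was incubated 24 h at 37 °C and read at ex 485/em 535 nm as RFU/million cells.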

PC-12 [16] = assay: Induction of apoptosis in rat PC12 cells assessed as procaspase-3 activation at 0.5 uM after 24 hrs by fluorometric assay; type: functional; summary of the method: as §5
PC-12 [17] = assay: Induction of apoptosis in rat PC12 cells assessed as procaspase-3 activation at 100 uM after 24 hrs by fluorometric assay; type: functional, cell-based; summary of the method: as §4
[18] = Lipophilicity, log P of the compound; type: physicochemical; conditions: octanol/water
PC-12 [19] = assay: Induction of apoptosis in rat PC12 cells at 100 uM after 24 hrs by trypan blue exclusion assay in presence of ZnSO4; type: functional, cell-based; summary of the method: as §3
PC-12 [20] = assay: Induction of apoptosis in rat PC12 cells at 100 uM after 24 hrs by trypan blue exclusion assay in presence of caspase-3 inhibitor C3-I; type: functional, cell-based; summary of the method: as §3
PC-12 [21] = assay: Induction of apoptosis in rat PC12 cells at 100 uM after 24 hrs by trypan blue exclusion assay in presence of DHR; type: functional, cell-based; summary of the method: as §3
PC-12 [22] = assay: Induction of apoptosis in rat PC12 cells assessed as ROS induction at 100 uM measured after 1 to 4 hrs by DHR oxidation-based fluorometric assay; type: functional, cell-based; summary of the method: as §2

| Compound | Activity (PC-12 [1]) | EC50 (PC-12 [2]) | logD [3] | Activity (PC-12 [4]) | Activity (PC-12 [5]) | Activity (PC-12 [6]) | Kd [7] | Activity (PC-12 [8]) | Activity (PC-12 [9]) | Activity (PC-12 [10]) | EC50 (PC-12 [9]) | also measured |
| --- | --- | --- | --- | --- | --- | --- | --- | --- | --- | --- | --- | --- |
| Cc1ncc(CO)c(/C=N/NC(=O)CN2CCN(Cc3ccccc3)CC2)c1O | inactive | ND(Insoluble) | 1.27 | Active | inactive | Active | 0.2 pM | inactive | Dose-dependent effect | inactive | – | – |
| c1ccc(CN(CCN(Cc2ccccn2)Cc2ccccn2)Cc2ccccn2)nc1 | inactive | – | – | – | – | – | 0.00026 pM | – | Dose-dependent effect | – | 38000 nM | Activity (PC-12 [11]): inactive; Activity (PC-12 [12]): Active; Activity (PC-12 [13]): inactive; Activity (PC-12 [14]): Active |
| CN[C@@H]1C[C@H]2O[C@@](C)([C@@H]1OC)n1c3ccccc3c3c4c(c5c6ccccc6n2c5c31)C(=O)NC4 [STAUROSPORINE] | – | – | – | – | – | – | – | – | – | – | – | RFU (PC-12 [15]): 30000; RFU (PC-12 [16]): 6000 |
| O=C(CN1CCN(Cc2ccccc2)CC1)NNC(=O)CN(Cc1ccccn1)Cc1ccccn1 | inactive | ND(Insoluble) | 1.4 | inactive | Active | Active | 1000 pM | inactive | Dose-dependent effect | inactive | – | – |
| C=CCc1cccc(/C=N/NC(=O)CN2CCN(Cc3ccccc3)CC2)c1O [PAC-1] | inactive | – | – | – | – | – | 42000 pM | – | Dose-dependent effect | – | 122000 nM | Activity (PC-12 [17]): Active; logP [18]: 3.43; Activity (PC-12 [19]): inactive; Activity (PC-12 [20]): inactive; Activity (PC-12 [21]): inactive; Activity (PC-12 [22]): Active |
